Results: ChEMBL document CHEMBL1124759, “Fluoronaphthyridines and quinolones as antibacterial agents. 2. Synthesis and structure-activity relationships of new 1-tert-butyl 7-substituted derivatives” (J Med Chem, 1990)
In brackets after ≈: the same amount, converted by molar mass.

Experiments:
[1] = Tested for aqueous solubility; conditions: aqueous medium
Enterococcus faecalis = test: In vitro minimum inhibitory concentration (MIC) against Enterococcus faecalis A 9808 at 37 degrees C for 18 h.; assay type: functional
In short: (§1)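 Two-fold serial broth dilution in nutrient broth. Inoculum adjusted to 10^6 cfu/mL. Compounds tested from 0.0005 to 250 µg/mL.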

Escherichia coli [2] = test: In vitro minimum inhibitory concentration (MIC) against Escherichia coli A 15119 at 37 degrees C for 18 h.; assay type: functional; in short: as §1
Enterococcus faecium = test: In vitro minimum inhibitory concentration (MIC) against Enterococcus faecium A 24885 at 37 degrees C for 18 h.; assay type: functional; in short: as §1
Escherichia coli [3] = test: Efficacy on systematic infections against Escherichia coli A 15119 after oral administration in mice; assay type: functional; conditions: read-out: PD50
In short: (§2)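 Mice given compound orally after lethal systemic infection. Read-out is the oral dose protecting 50% of mice from death (PD50), reported in mg/kg.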

Klebsiella pneumoniae [4] = test: Efficacy on systematic infections against Klebsiella pneumoniae A 9664 after oral administration in mice; assay type: functional; conditions: read-out: PD50; in short: as §2
Klebsiella pneumoniae [5] = test: In vitro minimum inhibitory concentration (MIC) against Klebsiella pneumoniae A 9664 at 37 degrees C for 18 h.; assay type: functional; in short: as §1
Morganella morganii = test: In vitro minimum inhibitory concentration (MIC) against Morganella morganii A 15153 at 37 degrees C for 18 h.; assay type: functional; in short: as §1
Pseudomonas aeruginosa [6] = test: In vitro minimum inhibitory concentration (MIC) against Pseudomonas aeruginosa A 9843 at 37 degrees C for 18 h; assay type: functional; in short: as §1
Pseudomonas aeruginosa [7] = test: Efficacy on systematic infections against Pseudomonas aeruginosa A 9843 after oral administration in mice; assay type: functional; conditions: read-out: PD50; in short: as §2
Staphylococcus aureus [8] = test: Efficacy on systematic infections against Staphylococcus aureus A 9537 after oral administration in mice; assay type: functional; conditions: read-out: PD50; in short: as §2
Staphylococcus aureus [9] = test: In vitro minimum inhibitory concentration (MIC) against Staphylococcus aureus Smith A 9537 at 37 degrees C for 18 hr; assay type: functional; in short: as §1
Serratia marcescens = test: In vitro minimum inhibitory concentration (MIC) against Serratia marcescens A 20019 at 37 degrees C for 18 hr; assay type: functional; in short: as §1
Enterobacter cloacae [10] = test: (§3) In vitro minimum inhibitory concentration (MIC) against Enterobacter cloacae A 9656 at 37 degrees C for 18 h.; assay type: functional
Escherichia coli [11] = test: In vitro minimum inhibitory concentration (MIC) against Escherichia coli A 15119 at 37 degrees Celsius for 18 h.; assay type: functional; in short: as §1
Enterobacter cloacae [12] = test: as §3; assay type: functional; in short: as §1; remark: listed apart in the source
Enterobacter cloacae [13] = test: In vitro minimum inhibitory concentration (MIC) against Enterobacter cloacae A 9656 at 37 degree C for 18 h.; assay type: functional; in short: as §1
Pseudomonas aeruginosa [14] = test: In vitro minimum inhibitory concentration (MIC) against Pseudomonas aeruginosa A 9843 at 37 degrees Celsius for 18 h; assay type: functional; in short: as §1
Canis familiaris = species: Canis familiaris; conditions: dog, in vivo, po, 25 mg/kg
Klebsiella pneumoniae [15] = test: In vitro minimum inhibitory concentration (MIC) against Klebsiella pneumoniae A 9664 at 37 degrees Celsius for 18 h.; assay type: functional; in short: as §1
Pseudomonas aeruginosa [16] = test: In vitro minimum inhibitory concentration (MIC) against Pseudomonas aeruginosa A 9843 at 37 degree C for 18 h; assay type: functional; in short: as §1
Enterobacter cloacae [17] = test: In vitro minimum inhibitory concentration (MIC) against Enterobacter cloacae A 9656 at 37 degrees Celsius for 18 h.; assay type: functional; in short: as §1

Compound	MIC (Enterococcus faecalis)	MIC (Escherichia coli [2])	MIC (Enterococcus faecium)	MIC (Klebsiella pneumoniae [5])	MIC (Morganella morganii)	MIC (Pseudomonas aeruginosa [6])	MIC (Staphylococcus aureus [9])	MIC (Serratia marcescens)	MIC (Enterobacter cloacae [10])	other results
CC(C)(C)n1cc(C(=O)O)c(=O)c2cc(F)c(N3CCNCC3)cc21	1 µg/mL (≈ 2.88 µM)	0.06 µg/mL (≈ 0.173 µM)	4 µg/mL (≈ 11.5 µM)	0.13 µg/mL (≈ 0.374 µM)	0.25 µg/mL (≈ 0.72 µM)	0.5 µg/mL (≈ 1.44 µM)	0.06 µg/mL (≈ 0.173 µM)	0.5 µg/mL (≈ 1.44 µM)	0.13 µg/mL (≈ 0.374 µM)	solubility [1]: 130 µg/mL (≈ 374 µM); ED50 (Escherichia coli [3]): 21.7 mg/kg; ED50 (Klebsiella pneumoniae [4]): 10.3 mg/kg; ED50 (Pseudomonas aeruginosa [7]): 29 mg/kg; ED50 (Staphylococcus aureus [8]): 2.4 mg/kg
CC1CN(c2cc3c(cc2F)c(=O)c(C(=O)O)cn3C(C)(C)C)CC(C)N1 (stereo not drawn)	2 µg/mL (≈ 5.33 µM)	–	8 µg/mL (≈ 21.3 µM)	0.5 µg/mL (≈ 1.33 µM)	1 µg/mL (≈ 2.66 µM)	4 µg/mL (≈ 10.7 µM)	0.25 µg/mL (≈ 0.666 µM)	2 µg/mL (≈ 5.33 µM)	–	MIC (Escherichia coli [11]): 0.13 µg/mL (≈ 0.346 µM); MIC (Enterobacter cloacae [12]): 0.13 µg/mL (≈ 0.346 µM)
CC1CN(c2nc3c(cc2F)c(=O)c(C(=O)O)cn3C(C)(C)C)CCN1 (stereo not drawn)	0.5 µg/mL (≈ 1.38 µM)	0.5 µg/mL (≈ 1.38 µM)	2 µg/mL (≈ 5.52 µM)	2 µg/mL (≈ 5.52 µM)	4 µg/mL (≈ 11 µM)	8 µg/mL (≈ 22.1 µM)	0.13 µg/mL (≈ 0.359 µM)	4 µg/mL (≈ 11 µM)	–	MIC (Enterobacter cloacae [13]): 1 µg/mL (≈ 2.76 µM)
CC1(N)CCN(c2cc3c(cc2F)c(=O)c(C(=O)O)cn3C(C)(C)C)C1 (stereo not drawn)	0.5 µg/mL (≈ 1.38 µM)	0.5 µg/mL (≈ 1.38 µM)	4 µg/mL (≈ 11.1 µM)	0.25 µg/mL (≈ 0.692 µM)	1 µg/mL (≈ 2.77 µM)	–	0.06 µg/mL (≈ 0.166 µM)	2 µg/mL (≈ 5.53 µM)	0.5 µg/mL (≈ 1.38 µM)	MIC (Pseudomonas aeruginosa [14]): 2 µg/mL (≈ 5.53 µM)
CC(C)(C)n1cc(C(=O)O)c(=O)c2cc(F)c(N3CCNCC3)nc21	0.5 µg/mL (≈ 1.44 µM)	0.015 µg/mL (≈ 0.0431 µM)	8 µg/mL (≈ 23 µM)	0.13 µg/mL (≈ 0.373 µM)	0.25 µg/mL (≈ 0.718 µM)	1 µg/mL (≈ 2.87 µM)	0.06 µg/mL (≈ 0.172 µM)	0.25 µg/mL (≈ 0.718 µM)	0.06 µg/mL (≈ 0.172 µM)	solubility [1]: 820 µg/mL (≈ 2350 µM); ED50 (Escherichia coli [3]): 4.7 mg/kg; ED50 (Klebsiella pneumoniae [4]): 4.8 mg/kg; ED50 (Pseudomonas aeruginosa [7]): 10.9 mg/kg; ED50 (Staphylococcus aureus [8]): 1.1 mg/kg; AUC (Canis familiaris): 50000 ng·h/mL
CC1(N)CCN(c2nc3c(cc2F)c(=O)c(C(=O)O)cn3C(C)(C)C)C1 (stereo not drawn)	0.5 µg/mL (≈ 1.38 µM)	0.06 µg/mL (≈ 0.166 µM)	4 µg/mL (≈ 11 µM)	0.06 µg/mL (≈ 0.166 µM)	0.5 µg/mL (≈ 1.38 µM)	–	0.015 µg/mL (≈ 0.0414 µM)	0.5 µg/mL (≈ 1.38 µM)	0.13 µg/mL (≈ 0.359 µM)	MIC (Pseudomonas aeruginosa [14]): 2 µg/mL (≈ 5.52 µM)
CC(C)(C)n1cc(C(=O)O)c(=O)c2cc(F)c(N3CCNC(CF)C3)nc21.CS(=O)(=O)O (stereo not drawn)	4 µg/mL	0.13 µg/mL	16 µg/mL	–	1 µg/mL	–	0.13 µg/mL	1 µg/mL	0.06 µg/mL	MIC (Klebsiella pneumoniae [15]): 0.13 µg/mL; MIC (Pseudomonas aeruginosa [16]): 4 µg/mL
CCNC1CCN(c2nc3c(cc2F)c(=O)c(C(=O)O)cn3C(C)(C)C)C1 (stereo not drawn)	0.13 µg/mL (≈ 0.345 µM)	0.06 µg/mL (≈ 0.159 µM)	4 µg/mL (≈ 10.6 µM)	0.06 µg/mL (≈ 0.159 µM)	1 µg/mL (≈ 2.66 µM)	–	0.06 µg/mL (≈ 0.159 µM)	1 µg/mL (≈ 2.66 µM)	–	MIC (Enterobacter cloacae [17]): 0.25 µg/mL (≈ 0.664 µM); MIC (Pseudomonas aeruginosa [16]): 4 µg/mL (≈ 10.6 µM)
